The target of series [1] is Transient receptor potential cation channel subfamily V member 1 (Rattus norvegicus, UniProt O35433). The series is classed as functional, tissue-based, Sprague-Dawley, Dorsal root ganglion.
For series [2], the target named is Transient receptor potential cation channel subfamily V member 1 (Homo sapiens, UniProt Q8NER1). Nature of the series: Antagonist activity at human TRPV1 assessed as inhibition of capsaicin-induced receptor activation by FLIPR assay. The series is classed as functional. Put shortly:
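Human TRPV1 activated by capsaicin; inhibition read by FLIPR. IC50 is the mean of ≥3 experiments.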

The subject of series [3] is Liver microsomes. Nature of the series: Metabolic stability in human liver microsomes assessed per mg of protein after 1 hr.
In series [4] the test system is Rattus norvegicus. Nature of the series: Antiinflammatory activity in Sprague-Dawley rat assessed as inhibition of carrageenan-induced thermal hyperalgesia at 3 mg/kg, po administered 3.5 hrs after carrageenan challenge measured after 5 hrs. The series is classed as functional. Summed up: (§1)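 Rat carrageenan-induced thermal hyperalgesia. Dosed orally as a suspension in 0.5% methocel; % inhibition reported at each dose.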

Series [5] deals with Rattus norvegicus. Nature of the series: Plasma concentration in Sprague-Dawley rat carrageenan-induced thermal hyperalgesia model at 3 mg/kg, po. The series is classed as ADME, organism-based. Also noted: dose 3 mg/kg, route oral. The following applies: in vivo. Summed up: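 Rats given compound orally as a suspension in 0.5% methocel in the carrageenan-induced thermal hyperalgesia model. Plasma sampled immediately after the CITH experiment.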

Series [6] in a line: Inhibition of MAOB.
Series [7] is described as follows: Metabolic stability in rat liver microsomes assessed as compound remaining after 10 min. The series is classed as ADME, Microsome. The following applies: read-out: Stability. (Liver microsomes are a subcellular fraction often used to study metabolism.)
For series [8], the system named is Rattus norvegicus. Nature of the series: Plasma concentration in Sprague-Dawley rat carrageenan-induced thermal hyperalgesia model at 1 mg/kg, po. The series is classed as ADME, organism-based. Also noted: dose 1 mg/kg, route oral. The note with it: in vivo. Put shortly:
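Plasma sampled immediately after the carrageenan thermal hyperalgesia experiment, following oral dosing as a suspension in 0.5% methocel.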

Series [9] relates to Rattus norvegicus. Nature of the series: Antiinflammatory activity in Sprague-Dawley rat assessed as inhibition of carrageenan-induced thermal hyperalgesia at 1 mg/kg, po administered 3.5 hrs after carrageenan challenge measured after 5 hrs. The series is classed as functional. Put shortly: as §1
The species entered for series [10] is Rattus norvegicus. The note with it: 20 mg/kg.
The test system of series [11] is Rattus norvegicus. Briefly: Antiinflammatory activity in Sprague-Dawley rat assessed as inhibition of carrageenan-induced thermal hyperalgesia at 0.3 mg/kg, po administered 3.5 hrs after carrageenan challenge measured after 5 hrs. Format: functional. Summed up:
as §1

Activity calls are given as the source filed them. The rule behind the calls is not given here. A value given as a limit tells only on which side of the number the result lay.

This note sets out measurements from ChEMBL document CHEMBL1212834, “Pyrido[2,3-b]pyrazines, discovery of TRPV1 antagonists with reduced potential for the formation of reactive metabolites” (Bioorg Med Chem Lett, 2010).

Sequence of Transient receptor potential cation channel subfamily V member 1 (Rattus norvegicus, UniProt O35433) (O35433 whole entry): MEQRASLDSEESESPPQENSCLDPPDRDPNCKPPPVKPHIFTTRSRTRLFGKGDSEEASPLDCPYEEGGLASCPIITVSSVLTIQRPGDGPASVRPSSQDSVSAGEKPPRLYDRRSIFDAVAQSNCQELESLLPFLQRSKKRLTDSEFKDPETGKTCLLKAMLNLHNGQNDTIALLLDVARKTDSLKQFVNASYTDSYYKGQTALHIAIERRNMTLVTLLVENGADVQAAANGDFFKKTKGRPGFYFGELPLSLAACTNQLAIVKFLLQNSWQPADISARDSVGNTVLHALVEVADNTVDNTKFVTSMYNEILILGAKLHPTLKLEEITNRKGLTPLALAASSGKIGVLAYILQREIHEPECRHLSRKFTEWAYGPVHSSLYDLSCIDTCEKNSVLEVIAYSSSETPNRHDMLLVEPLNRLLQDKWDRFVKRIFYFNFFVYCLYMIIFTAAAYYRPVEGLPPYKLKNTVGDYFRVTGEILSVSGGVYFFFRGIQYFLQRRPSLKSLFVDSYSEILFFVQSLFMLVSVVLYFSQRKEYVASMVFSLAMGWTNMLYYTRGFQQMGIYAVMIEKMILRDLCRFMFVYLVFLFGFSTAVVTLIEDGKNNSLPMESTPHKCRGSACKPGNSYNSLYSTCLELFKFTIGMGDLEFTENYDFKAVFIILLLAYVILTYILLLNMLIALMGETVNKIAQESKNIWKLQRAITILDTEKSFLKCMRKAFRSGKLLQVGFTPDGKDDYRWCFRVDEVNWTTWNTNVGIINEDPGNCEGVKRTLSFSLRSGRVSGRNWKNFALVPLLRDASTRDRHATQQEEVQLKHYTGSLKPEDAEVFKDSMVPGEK
Sequence of Transient receptor potential cation channel subfamily V member 1 (Homo sapiens, UniProt Q8NER1) (Q8NER1 whole entry): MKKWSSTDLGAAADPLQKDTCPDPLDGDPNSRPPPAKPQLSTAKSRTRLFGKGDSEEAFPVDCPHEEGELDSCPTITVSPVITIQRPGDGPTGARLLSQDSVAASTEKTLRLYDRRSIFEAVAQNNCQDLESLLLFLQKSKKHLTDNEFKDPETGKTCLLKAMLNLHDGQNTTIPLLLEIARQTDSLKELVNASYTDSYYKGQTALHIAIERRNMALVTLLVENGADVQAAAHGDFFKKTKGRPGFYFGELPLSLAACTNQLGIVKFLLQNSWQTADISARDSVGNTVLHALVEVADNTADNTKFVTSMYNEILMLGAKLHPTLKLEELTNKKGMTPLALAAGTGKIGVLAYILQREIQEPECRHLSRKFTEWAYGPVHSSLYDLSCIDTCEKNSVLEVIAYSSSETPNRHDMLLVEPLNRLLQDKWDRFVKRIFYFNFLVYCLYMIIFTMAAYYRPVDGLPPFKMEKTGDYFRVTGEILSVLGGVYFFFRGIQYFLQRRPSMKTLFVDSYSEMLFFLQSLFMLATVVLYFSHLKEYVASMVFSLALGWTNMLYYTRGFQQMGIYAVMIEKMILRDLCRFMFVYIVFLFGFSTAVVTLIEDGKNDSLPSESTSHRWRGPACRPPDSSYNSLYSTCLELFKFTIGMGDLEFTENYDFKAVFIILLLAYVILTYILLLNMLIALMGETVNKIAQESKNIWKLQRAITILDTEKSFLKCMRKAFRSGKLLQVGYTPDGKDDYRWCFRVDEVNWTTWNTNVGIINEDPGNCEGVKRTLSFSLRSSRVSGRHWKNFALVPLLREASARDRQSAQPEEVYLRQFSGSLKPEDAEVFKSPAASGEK

In the case of `O=C(O)c1cnc(-c2cnc3c(Nc4ccc(C(F)(F)F)cn4)ccnc3n2)c(C(F)(F)F)c1`, the IC50 (usually the concentration at which inhibition is half-maximal) is “Not Active” in series [1] and 27 nM in series [2].
As to `N#Cc1cnc(-c2cnc3c(Nc4ccc(C(F)(F)F)cn4)ccnc3n2)c(C(F)(F)F)c1`, the figures for the half-inhibitory concentration (IC50) entry in series [1] and in series [2] were “Not Active” and 15 nM, respectively.
In series [3], `FC(F)(F)c1ccc(Nc2ccnc3nc(-c4ncccc4C(F)(F)F)ccc23)nc1` displayed a Stability of 169 pmol. Besides, in [4], the inhibition in vivo (as a rule, the drop in the measured response relative to a control, in per cent) at 3 mg/kg came out at 115%. Also, the concentration is 1400 nM in series [5] and 300 nM in series [8]. Also, in [1] (read-out: IC50), the half-inhibitory concentration (IC50) is 3.2 nM. This compound also had an INH in series [6] of 2.2 nM. The remaining at 10 min in [7] was 100%. In addition, in [9], the inhibition in vivo at 1 mg/kg was 66%.
On to `FC(F)(F)c1cnc(Nc2ccnc3nc(-c4ncccc4C(F)(F)F)ccc23)cn1`, for which the 50% inhibitory concentration (IC50) in series [1] (read-out: IC50) stood at 6.3 nM; in series [2], 5.5 nM.
On to `FC(F)(F)c1csc(Nc2ccnc3nc(-c4ncccc4C(F)(F)F)ccc23)n1`, for which the IC50 entry in series [1] is “Not Active”; in [2] it was 47 nM.
For the compound `N#Cc1nc(Nc2ccnc3nc(-c4ncccc4C(F)(F)F)ccc23)ncc1C(F)(F)F`, the IC50 entry was “Not Active” in [1] and 25.4 nM in series [2].
On to `COc1ccc2cc([C@H](C)C(=O)O)ccc2c1`, for which the inhibition entry in [10] was “Active”.
In the case of `FC(F)(F)c1ccc(Nc2ccnc3nc(-c4ncncc4C(F)(F)F)ccc23)nc1`, the results for the IC50 result in series [1] and in [2] were “Not Active” and 134 nM, respectively.
With `NC(=O)c1ccnc(-c2ccc3c(Nc4ccc(C(F)(F)F)cn4)ccnc3n2)c1C(F)(F)F`, the IC50 entry in series [1] was “Not Active”; in series [2], 13 nM.
In series [3], `FC(F)(F)c1ccc(Nc2ccnc3nc(-c4ncsc4C(F)(F)F)ccc23)nc1` showed a Stability of 356 pmol. For the same compound, the IC50 entry in [1] was “Not Active”; in [2] it was 12 nM. In addition, the remaining at 10 min in series [7] was found to be 100%.
Turning to `O=C(O)c1nc(Nc2ccnc3nc(-c4ncccc4C(F)(F)F)ccc23)ncc1C(F)(F)F`, the results for the concentration for half-maximal inhibition (IC50) entry in [1] and in [2] were “Not Active” and 1450 nM, respectively.
Regarding `FC(F)(F)c1ccc(Nc2ccnc3nc(-c4ncc(Br)cc4C(F)(F)F)cnc23)nc1`, the IC50 result in series [1] was “Not Active”; in series [2], 30 nM.
Regarding `FC(F)(F)c1cnc(Nc2ccnc3nc(-c4ncccc4C(F)(F)F)ccc23)nc1`, the Stability in [3] was found to be 204 pmol. The inhibition in vivo at 3 mg/kg in [4] was 78%. The half-maximal inhibitory concentration (IC50) in series [1] (read-out: IC50) was determined as 4.6 nM; in [2], 4.4 nM. For the same compound, in [7], the remaining at 10 min worked out at 100%.
As for `O=C(O)c1ccnc(-c2ccc3c(Nc4ccc(C(F)(F)F)cn4)ccnc3n2)c1C(F)(F)F`, the half-maximal inhibitory concentration (IC50) result in [1] is “Not Active”; in series [2], 607 nM.
In series [6], `C[C@@H]1CN(c2ncccc2C(F)(F)F)CCN1C(=O)Nc1ccc(C(F)(F)F)cc1` came in with an INH of 17 nM.
Turning to `FC(F)(F)c1ccc(Nc2ccnc3nc(-c4ccncc4C(F)(F)F)ccc23)nc1`, the half-inhibitory concentration (IC50) result in series [1] was “Not Active”; in series [2] it was 161 nM.
On the same counts, the results for `FC(F)(F)c1cnc(Nc2ccnc3nc(-c4ncccc4C(F)(F)F)ccc23)nc1Cl` are “Not Active” and 81 nM.
For the compound `FC(F)(F)c1ccc(Nc2ccnc3nc(-c4nnccc4C(F)(F)F)ccc23)nc1`, the IC50 was determined as 7.1 nM in [1] (read-out: IC50) and 8.4 nM in series [2].
In the case of `FC(F)(F)c1ccc(Nc2ccnc3nc(-c4ncccc4C(F)(F)F)cnc23)nc1`, the inhibition in vivo at 0.3 mg/kg in series [11] was found to be 85%. Also, the Stability in series [3] is below 5 pmol. Also, the inhibition in vivo at 3 mg/kg in series [4] turned out to be 134%. In addition, the IC50 entry in series [1] was “Not Active”; in series [2], 0.2 nM. The remaining at 10 min in series [7] came to 100%.
With `NC(=O)c1nc(Nc2ccnc3nc(-c4ncccc4C(F)(F)F)ccc23)ncc1C(F)(F)F`, the IC50 result was “Not Active” in [1] and 48.7 nM in [2].
